Compound activity (PubChem BioAssay)
Shown are actives, neighbours in structure and some others; about 0.94% of the full set was active somewhere.
GalR3 antag: antagonists of human GalR3 | O60755 | HEK293 GalR3-CNG cAMP membrane potential fluorescence; galR3 body fused to GalR1 C-terminus | inhibition, % at 3 µM | 0.44% of 360,000 active | AID 651719;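 active = inhibition above the screen-wide average plus 3 SD, cut at about 13% in these data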;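 also: forskolin and galanin both at EC90 stimulate the cells; cAMP rise reported by CNG channel membrane potential dye signal; 0% = forskolin plus galanin with DMSO and 100% = forskolin alone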
NPR2 activator: GC-B (human) receptor activation | P20594 | HEK293-GC-B cells, CNP EC30, cGMP TR-FRET; 0% at EC30 CNP, 100% saturating CNP | activation, % at 10 µM | 0.11% of 370,000 active;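 active = activation at 10 µM reaching about 35% in either raw or pattern-adjusted values, limit read from the data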
NPR1 activator: GC-A (human) enzyme activation; AID 1671463; HEK293 GC-A cells, cGMP TR-FRET, EC30 ANP; 0% at EC30 ANP, 100% saturating ANP; activation, % at 10 µM; 0.14% of 370,000 active; P16066; in the data active = activation above about 40%
Arrestin-AP2 inh: blocks beta-arrestin peptide binding to AP2 adaptin; inhibition, % at 10 µM; 0.31% of 340,000 active; FITC-arrestin peptide / GST-AP2 beads, flow cytometry; AP2 beta2 appendage carries R879A mutation;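 active = inhibition above a set limit, near 3 SD of compounds lacking own fluorescence, cut at about 54% in these data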;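 also: plate controls were DMSO wells for no effect and 5 µM unlabelled arrestin peptide for full effect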
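Assay system: GST-AP2 R879A bound to glutathione beads, E. coli-expressed; Medium: PBS with 0.05% Tween 20 and 0.1% BSA; Also added: fluorescein-tagged arrestin peptide at 50 nM final; Timing: 12 min plus 1 h, RT; Measured by: flow cytometry, FL1 (488/535 nm); Evaluation: percent drop in bead-associated FITC signal.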
Arr AP2 CP1: human beta-arrestin and AP2 interaction inhibition, cherry pick. shares compounds with Arrestin-AP2 inh. GST-AP2 beads, FITC arrestin peptide binding, flow cytometry; GST-fused beta2-adaptin appendage, R879A mutant. inhibition, % at 10 µM. 2% of 1,300 active;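 active = inhibition above a set limit, roughly 3 SD of non-fluorescent compound noise, cut at about 38% in these data; inactive = inhibition at or below that limit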;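 also: loss of bead fluorescence from 50 nM FITC arrestin peptide bound to appendage; 0% = negative control wells and 100% = excess unlabelled arrestin peptide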
Target sequence (P63010 whole entry, looked up, the tested form may be a part, one chain of several): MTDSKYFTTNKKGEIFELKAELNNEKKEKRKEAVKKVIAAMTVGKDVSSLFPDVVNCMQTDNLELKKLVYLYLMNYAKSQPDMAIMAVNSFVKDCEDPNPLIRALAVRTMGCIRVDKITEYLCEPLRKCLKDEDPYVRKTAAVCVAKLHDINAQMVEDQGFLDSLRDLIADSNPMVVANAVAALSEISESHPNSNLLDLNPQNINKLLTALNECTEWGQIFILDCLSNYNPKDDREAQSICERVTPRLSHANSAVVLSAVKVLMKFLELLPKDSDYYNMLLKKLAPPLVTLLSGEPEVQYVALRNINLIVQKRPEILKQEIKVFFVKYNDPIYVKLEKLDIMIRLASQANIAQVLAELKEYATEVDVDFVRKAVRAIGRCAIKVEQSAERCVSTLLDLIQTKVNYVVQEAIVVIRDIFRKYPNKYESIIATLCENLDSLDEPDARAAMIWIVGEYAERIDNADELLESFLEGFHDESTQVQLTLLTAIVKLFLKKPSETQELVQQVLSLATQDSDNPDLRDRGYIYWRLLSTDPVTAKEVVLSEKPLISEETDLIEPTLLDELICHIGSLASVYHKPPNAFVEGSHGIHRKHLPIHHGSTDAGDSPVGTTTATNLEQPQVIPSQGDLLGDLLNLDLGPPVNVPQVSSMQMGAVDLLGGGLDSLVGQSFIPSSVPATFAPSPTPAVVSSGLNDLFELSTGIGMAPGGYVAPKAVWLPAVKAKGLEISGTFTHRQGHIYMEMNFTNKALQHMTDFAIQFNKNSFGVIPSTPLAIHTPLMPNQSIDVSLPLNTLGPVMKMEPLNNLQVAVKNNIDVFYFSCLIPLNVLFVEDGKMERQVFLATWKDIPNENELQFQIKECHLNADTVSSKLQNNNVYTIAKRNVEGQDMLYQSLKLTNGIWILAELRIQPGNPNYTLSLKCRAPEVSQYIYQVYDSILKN
GST GSH counter: disrupts GST binding to glutathione beads, arrestin-AP2 artifact. shares compounds with Arrestin-AP2 inh. GST-fluorescein binding to GSH beads, fluorescence, counter-screen. inhibition, % at 10 µM. 2% of 1,300 active;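 active = inhibition above 50%, about 3 SD of the inhibition seen with non-fluorescent compounds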;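 also: fluorescein maleimide labelled GST captured on 4 micron glutathione beads; higher means more loss of bead fluorescence from quenching or blocked binding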
Numbers without * were called inactive.

C=CCN1[C@@H](CC(C)C)COc2cccc(N3CCSCC3)c2S1(=O)=O was read as NPR2 activator -12 and NPR1 activator -6.
For O=C(NC1CC2CCCC(C1)N2C(=S)NCCc1ccccc1)C1CC1 (centres undefined) the results were GalR3 antag -5, NPR2 activator -2, NPR1 activator 1, Arrestin-AP2 inh 56*, Arr AP2 CP1 -2 and GST GSH counter -3.
For O=C(NCCc1ccc(S(=O)(=O)N2CCCC2)cc1)c1cccs1 the results were GalR3 antag -2, NPR2 activator 3, NPR1 activator -1, Arrestin-AP2 inh 87*, Arr AP2 CP1 1 and GST GSH counter 1.
CN1CCCCC(NC(=O)C2CCCCC2)C1=O (centres undefined) was read as GalR3 antag -2, NPR2 activator 1 and NPR1 activator -1.
`O=S1(=O)CC2c3ccccc3CCN2CN1Cc1ccccc1` (centres undefined) gave NPR2 activator -3 and NPR1 activator -3.
Cc1cccc(NC(=S)N(Cc2ccc(Cl)cc2)Cc2ccc(C(=O)O)cc2)c1 was read as GalR3 antag 1, NPR2 activator 1, NPR1 activator -2, Arrestin-AP2 inh 56*, Arr AP2 CP1 3 and GST GSH counter -4.
Screening CC(Oc1ccc(Br)cc1)C(=O)N1CCC(C(N)=O)CC1 (centres undefined) returned GalR3 antag -3, NPR2 activator 0, NPR1 activator -1, Arrestin-AP2 inh 59*, Arr AP2 CP1 3 and GST GSH counter -2.
`Nc1nc2ncccc2cc1C(=O)c1c[nH]c2ccccc12` gave NPR2 activator 1 and NPR1 activator -3.
`Cc1cc(Cl)ccc1N(CC(=O)NCc1ccc2c(c1)OCO2)S(C)(=O)=O` gave GalR3 antag 4, NPR2 activator -1, NPR1 activator -6, Arrestin-AP2 inh 60*, Arr AP2 CP1 11 and GST GSH counter -3.
COC(=O)[C@]12C[C@H](CC(=O)N3CCOCC3)C(=O)N(CCc3ccc(OC)c(OC)c3)C1=C[C@H](C(C)(C)C)O[C@@H]2C was read as GalR3 antag -8, NPR2 activator -2 and NPR1 activator 0.
For CCCc1nc2sc3c(c2c(=O)n1NC(=O)CCC(=O)OC)CCCC3 the results were GalR3 antag -7, NPR2 activator -2, NPR1 activator -2 and Arrestin-AP2 inh 0.
O=C1CC(c2ccco2)CC(O)=C1C=NCCN1CCN(C(=S)Nc2ccccc2)CC1 (centres undefined) was read as GalR3 antag 0, NPR2 activator 3, NPR1 activator 1, Arrestin-AP2 inh 56*, Arr AP2 CP1 -9 and GST GSH counter -5.
For CNC(=S)N/N=C/c1cn(Cc2c(F)cccc2Cl)c2ccccc12 the results were GalR3 antag -1, NPR2 activator 31, NPR1 activator 29 and Arrestin-AP2 inh 12.
For Cc1ccccc1/C=N/Nc1ccc(Cl)nn1 the results were GalR3 antag -7, NPR2 activator 3, NPR1 activator 3, Arrestin-AP2 inh 60*, Arr AP2 CP1 -14 and GST GSH counter -4.
For O=S(=O)(c1ccc(F)cc1)N1CCC(c2nc3ccccc3o2)CC1 the results were NPR2 activator 2 and NPR1 activator -4.
For COc1cccc(CN(C)c2nc(-c3cccs3)nc3ccccc23)c1 the results were GalR3 antag -11, NPR2 activator -3, NPR1 activator -5, Arrestin-AP2 inh 55*, Arr AP2 CP1 -11 and GST GSH counter -3.
Screening COc1ccccc1-c1cccc2[nH]c3c(c12)CCN1C(=O)[C@H]2[C@H](C)ON(C)[C@H]2C[C@@H]31 returned GalR3 antag -6, NPR2 activator 1 and NPR1 activator -2.
Screening O=C(NCc1ccccc1)[C@H]1CCCN1C(=O)[C@H]1CCCN1C(=O)c1ccc(F)cc1 returned GalR3 antag -7, NPR2 activator 1 and NPR1 activator 2.
Screening C[C@H]1C2CC(OC(=O)NCc3ccccc3)C(C2)[C@H]2CCCCN21 (some centres undefined) returned NPR2 activator 5 and NPR1 activator 7.
N#C/C(=C/c1cn(-c2ccccc2)nc1-c1cccc(S(=O)(=O)N2CCOCC2)c1)C(=O)NCc1ccco1 was read as GalR3 antag -1, NPR2 activator 8, NPR1 activator 11, Arrestin-AP2 inh 99*, Arr AP2 CP1 -8 and GST GSH counter 1.
COC(=O)c1c(NC(=O)CN2C(=O)NC3(CCc4ccccc4C3)C2=O)sc2c1CCCCC2 (centres undefined) was read as GalR3 antag -3, NPR2 activator 4, NPR1 activator 7, Arrestin-AP2 inh 106*, Arr AP2 CP1 7 and GST GSH counter 2.
Cc1ccc(C2/C(=C(\O)c3ccc4c(c3)OCCO4)C(=O)C(=O)N2CC2CCCO2)cc1 (centres undefined) was read as GalR3 antag -1, NPR2 activator -4, NPR1 activator 4, Arrestin-AP2 inh 59*, Arr AP2 CP1 -1 and GST GSH counter -4.
Screening COc1ccc(NC(=O)CN(C)C(=O)c2cccc(S(=O)(=O)N3CCN(Cc4ccccc4)CC3)c2)cc1 returned Arrestin-AP2 inh 19.
CCOC(=O)[C@]12CCCC3=C1N(CCC3)C(=O)[C@@H](CC(=O)N1CCC(c3ccccc3)CC1)C2 was read as NPR2 activator 6 and NPR1 activator 0.
Screening C1CCc2c(c(N3CCOCC3)nc3sc4c(N5CCOCC5)nnnc4c23)C1 returned GalR3 antag -3, NPR2 activator -3, NPR1 activator 3 and Arrestin-AP2 inh 20.
COc1ccc(Cl)cc1NS(=O)(=O)c1cccc(C(=O)NCC2(N(C)C)CCCCC2)c1 was read as GalR3 antag -4, NPR2 activator -5, NPR1 activator -3, Arrestin-AP2 inh 39, Arr AP2 CP1 4 and GST GSH counter -2.
`O=C(CSc1nc2ccc([N+](=O)[O-])cc2[nH]1)c1ccc2ccccc2c1` gave GalR3 antag -8, NPR2 activator 1, NPR1 activator 3, Arrestin-AP2 inh 106*, Arr AP2 CP1 -5 and GST GSH counter 4.
Screening Cc1ccc(CNC(=O)Cn2cnc(S(=O)(=O)N3CCC(C)CC3)c2)o1 returned GalR3 antag -2, NPR2 activator -2, NPR1 activator 1, Arrestin-AP2 inh 55*, Arr AP2 CP1 -4 and GST GSH counter 0.
`CC1(C)Oc2ccc3ccc(=O)oc3c2/C(=C/Nc2ccc(O)cc2)C1=O` gave GalR3 antag -6, NPR2 activator -15, NPR1 activator -44, Arrestin-AP2 inh 55*, Arr AP2 CP1 -10 and GST GSH counter -4.
Screening CCOC(=O)c1c(C)c(C(=O)NC2CCCCCC2)c(C)n1C returned GalR3 antag -5, NPR2 activator 0, NPR1 activator 3 and Arrestin-AP2 inh -7.
